Runt-CBFb FRET – inhibitors of RUNX1 Runt–CBFb binding, primary screen, biochemical, FRET, Cerulean-Runt, Venus-CBFb, uHTS. 220,000 tested, 0.46% active. inhibition, % at 20 µM. Cerulean-Runt/Venus-CBFb FRET ratio 530/480, 1 h. Runt-related transcription factor 1 (Homo sapiens) + Core-binding factor subunit beta …;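 active = inhibition over about 50% at 20 µM in the single-dose screen, limit read from the data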
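System: Cerulean-labeled Runt domain protein | Quantity: 100 nM of each labeled protein | Schedule: 1 h compound exposure, room temperature | Detection: Fluorescence energy transfer, 422 nm excitation, 530/480 nm emission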
Tb hexokinase – Trypanosoma brucei hexokinase 1 inhibitors, primary screen, biochemical, G6PDH-coupled NADH absorbance, MLSCN library; hexokinase 1 [Trypanosoma brucei]; inhibition, % at 10 µM; 220,000 tested, 0.11% active; recombinant TbHK1, G6PDH-coupled NADH A340;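 active = inhibition of 50% or more in the single-dose primary screen; inactive = inhibition below 50%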
Hck Nef HTS – inhibitors of Nef-activated human Hck kinase, primary screen, biochemical, Z-Lyte FRET, 384-well, Hck-YEEI | AID 463187, 2010 | Recombinant Hck-YEEI plus Nef, Z-Lyte FRET kinase assay | Tyrosine-protein kinase HCK (Homo sapiens), P08631 | inhibition, % at 20 µM | 220,000 tested, 0.68% active;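 active = Hck-Nef kinase inhibition above about 50%, limit read from the data; inactive = inhibition below that limit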
Target sequence (P08631 whole entry, looked up): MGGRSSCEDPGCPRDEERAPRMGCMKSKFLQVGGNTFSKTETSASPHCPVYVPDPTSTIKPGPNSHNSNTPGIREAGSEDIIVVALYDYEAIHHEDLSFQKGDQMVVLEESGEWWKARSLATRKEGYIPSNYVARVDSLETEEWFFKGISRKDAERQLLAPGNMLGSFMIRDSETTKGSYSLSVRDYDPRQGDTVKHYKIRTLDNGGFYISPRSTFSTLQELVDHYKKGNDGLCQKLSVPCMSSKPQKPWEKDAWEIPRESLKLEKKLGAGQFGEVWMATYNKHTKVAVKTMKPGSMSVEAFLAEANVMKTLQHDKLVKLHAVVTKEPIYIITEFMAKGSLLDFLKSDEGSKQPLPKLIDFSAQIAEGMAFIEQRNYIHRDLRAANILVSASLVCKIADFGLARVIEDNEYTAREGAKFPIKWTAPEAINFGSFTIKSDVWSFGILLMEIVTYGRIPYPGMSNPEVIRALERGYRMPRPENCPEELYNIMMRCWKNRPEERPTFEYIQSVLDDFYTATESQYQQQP
RanGTP-Impb inh – inhibitors of RanGTP-importin-beta interaction, primary screen, biochemical, FRET, CFP-Ran, YFP-importin-beta, homogeneous; 300,000 tested, 1.1% active; Ran GTPase (GTP-bound) - importin-beta complex; cell-free CFP-Ran/YFP-importin-beta FRET ratio; inhibition, % (concentration not given with the values);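 active = more than half of the replicate wells show a fall in the fluorescence ratio signal beyond about 16%, limit read from the data, passing the limit was not always enough; inconclusive = exactly half of the replicate wells pass the set limit; inactive = fewer than half of replicates pass the limit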
Runt-SMMHC FRET – inhibitors of RUNX1 Runt–CBFb-SMMHC binding, primary screen, biochemical, FRET, Cerulean-Runt, Venus-CBFb-SMMHC, uHTS | Runt-related transcription factor 1 (Homo sapiens) + Core-binding factor subunit beta … | 220,000 tested, 0.74% active | Cerulean-Runt/Venus-CBFb-SMMHC FRET ratio 530/480, 1 h | inhibition, % at 20 µM;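 active = mean inhibition across duplicate retests at 20 µM reaching about 50%, limit read from the data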;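 also: inhibitors lower the FRET ratio by blocking Runt binding to CBFb-SMMHC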
YIC FRET counter – YIC intramolecular FRET probe signal interference, dose response, counter-screen for RanGTP-importin-beta inhibitor project, biochemical, fluorescence FRET; Purified YIC probe, intramolecular FRET ratio YFP/CFP; shares compounds with RanGTP-Impb inh; IC50, µM; 1,000 tested, 40% active; AID 435026, 2010;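 active = fitted half-maximal inhibitory concentration no more than tenfold above the top dose tested; inconclusive = flat fit with 30 to 70% activity, or poor fit; inactive = half-maximal concentration beyond tenfold above the top dose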
Numbers stand for hits; n = inactive; u = inconclusive; x = not tested or not shown. Compounds with a hit are over-represented: about 1.9% of the library has one in this group of screens.

SMILES | Runt-CBFb FRET | Tb hexokinase | Hck Nef HTS | RanGTP-Impb inh | Runt-SMMHC FRET | YIC FRET counter
COc1ccc(C(=O)/C=C/Nc2cccc(C)n2)cc1OC | n | n | n | 20.2 | n | 26
CCCCOc1ccc(C(=O)NNC(=O)C2C3CCC(C3)C2C(=O)O)cc1 (stereo not drawn) | x | x | x | n | x | x
CCN(CC)S(=O)(=O)c1cc(C(=O)Nc2cc(C)on2)c(Cl)cc1Cl | x | x | x | n | x | x
COc1ccc(NC(=O)C(=O)NCC2CCCN2S(=O)(=O)c2cc(C)ccc2C)cc1 (stereo not drawn) | x | x | x | n | x | x
COc1ccc(-c2onc3ccc(Br)cc23)cc1 | n | n | n | n | n | x
CC(=O)c1cccc(OCC(=O)N(C)CC(=O)Nc2ccc(F)cc2)c1 | n | n | n | 64.6 | n | n
O=C(CCn1nnnc1CN1CCOCC1)N1CCC(c2cccc(Cl)c2)C1 (stereo not drawn) | x | x | x | n | x | x
Cc1cccc(N2C(=O)/C(=C/c3cccnc3)SC2=S)c1 | n | n | n | 19.2 | n | n
Cc1nc2ccc(NC(=O)c3nn(CC(C)C)c(=O)c4ccccc34)cc2s1 | n | n | n | 20 | n | n
CCCCOc1ccc(OCCSc2nc3ccccc3n2CC(=O)O)cc1 | x | x | x | 17.9 | x | n
COc1cccc(NC(=O)CSc2ncc(S(=O)(=O)c3ccccc3)c(=O)[nH]2)c1 | n | n | n | 30 | n | n
O=C(c1cccc(-c2ccccc2)c1)N1CC[C@@H](N2CCC(O)CC2)[C@H](O)C1 | x | x | x | 24.6 | x | n
CSc1ncc(C(=O)Nc2ccc(C(C)=O)cc2)c(-c2ccccc2)n1 | x | x | x | n | x | x
CCN(CC)CCN1C(=O)C(O)=C(C(=O)c2cccs2)C1c1ccc(C)o1 (stereo not drawn) | n | n | n | n | n | x
O=C(/C=C/c1ccccc1[N+](=O)[O-])N1CCN(c2ccc(F)cc2)CC1 | n | n | n | 23.5 | n | n
Cc1cc2oc(=O)c3c(c2cc1OC(=O)c1ccco1)CCCC3 | n | n | n | n | n | x
COC(=O)Nc1ccc(NC(C)=O)cc1 | n | n | n | 17.3 | n | n
O=C(NCc1ccccc1)/C(=C\c1ccc(O)cc1)NC(=O)c1ccco1 | x | x | x | n | x | x
Cc1cc(C)n(-c2nc3ccccc3nc2Nc2ccc3c(c2)OCO3)n1 | n | n | n | n | n | x
CCC1=C(OC(=O)N(CC)CC)N2C(=O)OC(=NCC3CC3)[C@]2(C)[C@H]2C1=CC[C@H]1C(=O)N(CC)C(=O)[C@H]12 | n | n | n | n | n | x
CCCCN(C(=O)CSc1cc(C)c2ccc(OC)cc2n1)c1c(N)n(Cc2ccccc2)c(=O)[nH]c1=O | n | n | n | n | n | x
Cc1cccc(-c2oc3ccc(-c4ccc5c(c4)OCO5)cc3c2C(=O)OCc2ccc(O)cc2)c1 | x | x | x | n | x | x
Clc1ccc(-c2ncc3ccccn23)cc1 | x | n | n | 26.1 | x | n
Cc1c(C=O)cnn1CCC(=O)O | x | n | n | 23 | x | n
CCOc1ccc(C2C3=C(CC(C)(C)CC3=O)N(CC(=O)O)C3=C2C(=O)CC(C)(C)C3)cc1OCC | x | x | x | n | x | x
SMILES | Runt-CBFb FRET | Tb hexokinase | Hck Nef HTS | RanGTP-Impb inh | Runt-SMMHC FRET | YIC FRET counter
CC(C)C(NC(=O)c1ccccc1NC(=O)c1ccccc1)C(=O)NCCCn1ccnc1 (stereo not drawn) | x | x | x | n | x | x
O=C(O)c1csc(-n2nc(-c3ccccc3)cc2C(F)(F)F)n1 | n | n | n | n | n | x
O=C(Cn1cnc2ccccc21)N/N=C/c1cccs1 | n | n | n | n | n | x
Cn1c(=O)oc2cc(S(=O)(=O)NCCC(=O)N3CC=C(c4ccccc4)CC3)ccc21 | n | n | n | 18 | n | n
CC(C)Oc1cccc(C(=O)C2CCCN(Cc3cnc(N4CCOCC4)s3)C2)c1 (stereo not drawn) | n | n | n | n | n | x
Cc1cc2oc(=O)cc(CSc3nc(N)cc(N)n3)c2cc1C(C)C | n | n | n | u | n | x
O=C(Nc1ccnc(-c2ccncc2)n1)c1ccc(Cl)cc1 | n | n | n | 23.0 | n | n
COc1ccc2cc(CN(Cc3ccco3)C(=S)NCC3CCCO3)c(=O)[nH]c2c1 (stereo not drawn) | x | n | n | n | x | x
